{
  "source": "paper PMC7238799",
  "about": "(Pulmonary Circulation, 2020)",
  "key": {"[1]": {"system": "plasma protein", "conditions": "animals and humans; cited from earlier work"}, "[2]": {"test": "Single ascending dose", "format": "in vivo, human", "conditions": "for Tmax / AUC(0-inf) / AUC(0-t) / Cmax: both, human, plasma, po", "in_short": "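Healthy subjects received one oral immediate-release capsule dose of test compound (30–200 µg) or placebo, with food withheld 1 h after dosing. K₂EDTA blood was drawn pre-dose, at 0.25–120 h, then every 24 h through Day 14. Samples were chilled, centrifuged and frozen at –20 ℃. Plasma was assayed by LC-MS/MS (0.03–15.0 ng/mL). Noncompartmental, linear-trapezoidal parameters are reported as mean (SD), with Tmax as median (min–max).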"}, "[3]": {"system": "healthy subjects", "test": "Single ascending dose", "format": "in vivo, human", "in_short": "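Subjects received a single oral dose of test compound or identical-appearing placebo capsule and were kept as in-patients. Over seven days, adverse events, vital signs, 12-lead ECG and safety labs (serum chemistry, hematology, urinalysis) were assessed at multiple time points. Data were summarized descriptively by treatment group.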"}, "[4]": {"system": "rat monocrotaline model of PAH", "conditions": "oral; cited from earlier work"}, "[5]": {"conditions": "total ralinepag, all single doses, n = 24"}},
  "data": [
    {"smiles": "O=C(O)COC[C@H]1CC[C@H](COC(=O)N(c2ccccc2)c2ccc(Cl)cc2)CC1", "note": "[ralinepag]", "values": [
      {"measurement": "Plasma protein binding", "setting": "[1]", "result": "~99", "unit": "%"},
      {"measurement": "Tmax", "setting": "[2]", "result": "1 to 1.5", "unit": "h"},
      {"measurement": "AUC(0-inf)", "setting": "[2]; 30 ug", "result": 17.3, "unit": "ng·h/mL"},
      {"measurement": "AUC(0-t)", "setting": "[2]; 30 ug", "result": 15.9, "unit": "ng·h/mL"},
      {"measurement": "Cmax", "setting": "[2]; 30 ug", "result": 0.949, "unit": "ng/mL"},
      {"measurement": "Tmax", "setting": "[2]; 30 ug", "result": 1, "unit": "h"},
      {"measurement": "AUC(0-inf)", "setting": "[2]; 50 ug", "result": 22.8, "unit": "ng·h/mL"},
      {"measurement": "AUC(0-t)", "setting": "[2]; 50 ug", "result": 21.5, "unit": "ng·h/mL"},
      {"measurement": "Cmax", "setting": "[2]; 50 ug", "result": 1.49, "unit": "ng/mL"},
      {"measurement": "Tmax", "setting": "[2]; 50 ug", "result": 1.25, "unit": "h"},
      {"measurement": "AUC(0-inf)", "setting": "[2]; 100 ug", "result": 42.6, "unit": "ng·h/mL"},
      {"measurement": "AUC(0-t)", "setting": "[2]; 100 ug", "result": 41.2, "unit": "ng·h/mL"},
      {"measurement": "Cmax", "setting": "[2]; 100 ug", "result": 2.65, "unit": "ng/mL"},
      {"measurement": "Tmax", "setting": "[2]; 100 ug", "result": 1.5, "unit": "h"},
      {"measurement": "AUC(0-inf)", "setting": "[2]; 200 ug", "result": 103, "unit": "ng·h/mL"},
      {"measurement": "AUC(0-t)", "setting": "[2]; 200 ug", "result": 101, "unit": "ng·h/mL"},
      {"measurement": "Cmax", "setting": "[2]; 200 ug", "result": 6.17, "unit": "ng/mL"},
      {"measurement": "Tmax", "setting": "[2]; 200 ug", "result": 1.25, "unit": "h"},
      {"measurement": "Dose proportionality of Cmax and AUC", "setting": "[2]; single doses from 30 to 200 µg", "result": "approximately dose proportional"},
      {"measurement": "SAEs recorded", "setting": "[3]; any doses tested", "result": "no SAEs"},
      {"measurement": "Vital signs, ECGs, safety laboratory tests", "setting": "[3]; any single dose level", "result": "no clinically significant safety issues"},
      {"measurement": "Abdominal pain, subjects (%)", "setting": "[3]; single oral dose 30 µg, n = 6", "result": 0},
      {"measurement": "Flushing, subjects (%)", "setting": "[3]; single oral dose 30 µg, n = 6", "result": 0},
      {"measurement": "Headache, subjects (%)", "setting": "[3]; single oral dose 30 µg, n = 6", "result": "2 (33.3%)"},
      {"measurement": "Nausea, subjects (%)", "setting": "[3]; single oral dose 30 µg, n = 6", "result": 0},
      {"measurement": "Number of AEs reported", "setting": "[3]; single oral dose 30 µg, n = 6", "result": 2},
      {"measurement": "Pain in jaw, subjects (%)", "setting": "[3]; single oral dose 30 µg, n = 6", "result": 0},
      {"measurement": "Total (%) subjects with at least one AE", "setting": "[3]; single oral dose 30 µg, n = 6", "result": "2 (33.3%)"},
      {"measurement": "Vomiting, subjects (%)", "setting": "[3]; single oral dose 30 µg, n = 6", "result": 0},
      {"measurement": "Abdominal pain, subjects (%)", "setting": "[3]; single oral dose 50 µg, n = 6", "result": "1 (16.7%)"},
      {"measurement": "Flushing, subjects (%)", "setting": "[3]; single oral dose 50 µg, n = 6", "result": 0},
      {"measurement": "Headache, subjects (%)", "setting": "[3]; single oral dose 50 µg, n = 6", "result": "5 (83.3%)"},
      {"measurement": "Nausea, subjects (%)", "setting": "[3]; single oral dose 50 µg, n = 6", "result": "1 (16.7%)"},
      {"measurement": "Number of AEs reported", "setting": "[3]; single oral dose 50 µg, n = 6", "result": 11},
      {"measurement": "Pain in jaw, subjects (%)", "setting": "[3]; single oral dose 50 µg, n = 6", "result": "2 (33.3%)"},
      {"measurement": "Total (%) subjects with at least one AE", "setting": "[3]; single oral dose 50 µg, n = 6", "result": "5 (83.3%)"},
      {"measurement": "Vomiting, subjects (%)", "setting": "[3]; single oral dose 50 µg, n = 6", "result": 0},
      {"measurement": "Abdominal pain, subjects (%)", "setting": "[3]; single oral dose 100 µg, n = 6", "result": "1 (16.7%)"},
      {"measurement": "Flushing, subjects (%)", "setting": "[3]; single oral dose 100 µg, n = 6", "result": "1 (16.7%)"},
      {"measurement": "Headache, subjects (%)", "setting": "[3]; single oral dose 100 µg, n = 6", "result": "5 (83.3%)"},
      {"measurement": "Nausea, subjects (%)", "setting": "[3]; single oral dose 100 µg, n = 6", "result": "2 (33.3%)"},
      {"measurement": "Number of AEs reported", "setting": "[3]; single oral dose 100 µg, n = 6", "result": 17},
      {"measurement": "Pain in jaw, subjects (%)", "setting": "[3]; single oral dose 100 µg, n = 6", "result": "3 (50.0%)"},
      {"measurement": "Total (%) subjects with at least one AE", "setting": "[3]; single oral dose 100 µg, n = 6", "result": "6 (100%)"},
      {"measurement": "Vomiting, subjects (%)", "setting": "[3]; single oral dose 100 µg, n = 6", "result": "2 (33.3%)"},
      {"measurement": "Tolerability of the 200 µg single dose", "setting": "[3]; single oral dose 200 µg", "result": "not at 200 µg due to AEs of nausea and vomiting"},
      {"measurement": "Flushing, subjects (%)", "setting": "[3]; single oral dose 200 µg, n = 6", "result": "1 (16.7%)"},
      {"measurement": "Headache, subjects (%)", "setting": "[3]; single oral dose 200 µg, n = 6", "result": "5 (83.3%)"},
      {"measurement": "Nausea, subjects (%)", "setting": "[3]; single oral dose 200 µg, n = 6", "result": "3 (50.0%)"},
      {"measurement": "Number of AEs reported", "setting": "[3]; single oral dose 200 µg, n = 6", "result": 21},
      {"measurement": "Pain in jaw, subjects (%)", "setting": "[3]; single oral dose 200 µg, n = 6", "result": "1 (16.7%)"},
      {"measurement": "Total (%) subjects with at least one AE", "setting": "[3]; single oral dose 200 µg, n = 6", "result": "6 (100%)"},
      {"measurement": "Vomiting, subjects (%)", "setting": "[3]; single oral dose 200 µg, n = 6", "result": "6 (100%)"},
      {"measurement": "Tolerated single dose", "setting": "[3]; single oral dose, IR capsule, healthy subjects", "result": "up to 100 µg"},
      {"measurement": "Abdominal pain, subjects (%)", "setting": "[3]; [5]", "result": "3 (12.5%)"},
      {"measurement": "Flushing, subjects (%)", "setting": "[3]; [5]", "result": "2 (8.3%)"},
      {"measurement": "Headache, subjects (%)", "setting": "[3]; [5]", "result": "17 (70.8%)"},
      {"measurement": "Nausea, subjects (%)", "setting": "[3]; [5]", "result": "6 (25.0%)"},
      {"measurement": "Number of AEs reported", "setting": "[3]; [5]", "result": 51},
      {"measurement": "Pain in jaw, subjects (%)", "setting": "[3]; [5]", "result": "6 (25.0%)"},
      {"measurement": "Total (%) subjects with at least one AE", "setting": "[3]; [5]", "result": "19 (79.2%)"},
      {"measurement": "Vomiting, subjects (%)", "setting": "[3]; [5]", "result": "8 (33.3%)"},
      {"measurement": "Efficacy in rat monocrotaline model of PAH", "setting": "[4]", "result": "dose-dependent oral efficacy"}
    ]}
  ]
}
